Assay results published in PMC4188730 (European journal of medicinal chemistry, 2014).
Entries after “also recorded” stand apart in the source; their conditions may differ.

Tests used:
[1] = system: HDAC isoforms; conditions: cited from earlier work
[2] = system: HCT116 colorectal cancer cell line; experiment: Cytoproliferation; type: cell-based; conditions: for effect on cell growth: HCT116, 96 hours, up to the highest concentration tested, 5 μM; for effect on cytoproliferation at lower concentrations: HCT116, 0.01, 0.1 and 1.0 nM (data not shown)
Procedure, shortened: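 HCT116 colorectal carcinoma cells seeded at 3×10⁴ cells/well in quadruplicate, attached overnight. Medium then replaced with fresh medium containing test compound; incubated 96 hours at 37 °C, 5% CO₂. CellTiter 96 One Solution MTS reagent added for 1.5 h at 37 °C, absorbance read at 490 nm. Points are mean of two experiments, 4 replicates each, with SEM.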

[3] = system: global H3K9 acetylation in HCT116 cells; experiment: Western blot of global histone H3K9 acetylation; type: cell-based; conditions: HCT116, 24 hours, 100 nM and 1 μM; for induction of global H3K9 (H3) acetylation: 10 nM; for concentration at which increase of global H3K9 acetylation was observed: tested at 10 nM
Procedure, shortened: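 HCT116 cells exposed 24 hours to test compound at 10 nM, 100 nM or 1 μM, or to DMSO. Lysed in RIPA buffer (50 mmol/L Tris-HCl, 1% NP-40, 0.25% deoxycholate, 150 mmol/L NaCl, 50 mmol/L NaF). Protein quantified by DC assay, 30 μg/lane run on SDS-PAGE. Blots probed for acetyl-H3 with β-actin loading control, detected by dye-conjugated secondaries on infrared scanner.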

[4] = molecular target: T1, recombinant HDAC6 (Homo sapiens, UniProt Q9UBN7); experiment: Fluorimetric HDAC activity assay, recombinant HDAC6; type: biochemical; conditions: 0–5 μM
T1 sequence (Q9UBN7 1-1215): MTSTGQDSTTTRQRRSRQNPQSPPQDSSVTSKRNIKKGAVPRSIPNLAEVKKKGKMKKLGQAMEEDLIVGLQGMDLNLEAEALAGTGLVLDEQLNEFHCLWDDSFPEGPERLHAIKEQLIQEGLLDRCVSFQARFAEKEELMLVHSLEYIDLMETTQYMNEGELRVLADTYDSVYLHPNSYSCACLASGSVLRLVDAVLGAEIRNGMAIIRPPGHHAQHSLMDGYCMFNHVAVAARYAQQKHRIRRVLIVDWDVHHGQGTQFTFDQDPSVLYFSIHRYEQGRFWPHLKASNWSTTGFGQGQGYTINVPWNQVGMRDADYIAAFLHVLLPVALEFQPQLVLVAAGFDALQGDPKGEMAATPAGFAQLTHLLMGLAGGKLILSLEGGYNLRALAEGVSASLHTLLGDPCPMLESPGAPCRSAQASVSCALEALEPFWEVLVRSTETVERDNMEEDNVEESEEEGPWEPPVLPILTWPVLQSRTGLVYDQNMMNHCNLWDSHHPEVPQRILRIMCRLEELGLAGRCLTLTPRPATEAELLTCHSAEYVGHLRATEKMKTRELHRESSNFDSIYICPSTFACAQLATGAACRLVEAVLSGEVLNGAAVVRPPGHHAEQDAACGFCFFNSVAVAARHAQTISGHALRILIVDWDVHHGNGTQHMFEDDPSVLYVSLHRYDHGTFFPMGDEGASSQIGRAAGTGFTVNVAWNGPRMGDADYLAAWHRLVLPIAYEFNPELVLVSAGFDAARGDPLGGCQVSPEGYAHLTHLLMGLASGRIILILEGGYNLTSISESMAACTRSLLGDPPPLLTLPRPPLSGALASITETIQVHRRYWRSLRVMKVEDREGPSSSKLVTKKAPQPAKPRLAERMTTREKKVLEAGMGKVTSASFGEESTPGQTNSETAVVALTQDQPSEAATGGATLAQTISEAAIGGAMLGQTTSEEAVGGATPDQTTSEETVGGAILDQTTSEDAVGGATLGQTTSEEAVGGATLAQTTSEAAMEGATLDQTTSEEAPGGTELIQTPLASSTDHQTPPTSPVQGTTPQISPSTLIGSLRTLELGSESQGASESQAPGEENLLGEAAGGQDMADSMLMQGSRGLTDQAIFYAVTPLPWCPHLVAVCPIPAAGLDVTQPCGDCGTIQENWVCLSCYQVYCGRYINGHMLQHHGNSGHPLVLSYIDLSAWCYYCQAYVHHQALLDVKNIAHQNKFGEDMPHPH

[5] = molecular target: recombinant HDAC1 (Homo sapiens, UniProt Q13547); experiment: Fluorimetric HDAC activity assay, recombinant HDAC1; type: biochemical; conditions: at 0.1 μM, 1 hour
[6] = system: human cancer cells; conditions: cited from earlier work

recombinant HDAC1, sequence (Q13547 whole entry): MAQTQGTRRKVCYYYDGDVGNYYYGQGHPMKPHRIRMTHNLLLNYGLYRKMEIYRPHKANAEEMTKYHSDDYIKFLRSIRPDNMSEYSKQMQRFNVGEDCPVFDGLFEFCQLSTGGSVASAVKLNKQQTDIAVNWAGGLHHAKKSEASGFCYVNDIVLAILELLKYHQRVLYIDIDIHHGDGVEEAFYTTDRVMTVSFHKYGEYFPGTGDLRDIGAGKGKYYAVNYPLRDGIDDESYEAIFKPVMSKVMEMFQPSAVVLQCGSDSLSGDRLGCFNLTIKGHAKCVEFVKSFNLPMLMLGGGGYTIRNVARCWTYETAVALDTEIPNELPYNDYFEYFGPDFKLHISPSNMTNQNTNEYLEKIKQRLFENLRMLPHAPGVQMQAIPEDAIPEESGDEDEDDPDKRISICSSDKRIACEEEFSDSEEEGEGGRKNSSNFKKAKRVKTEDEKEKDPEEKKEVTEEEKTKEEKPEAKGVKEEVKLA

SMILES | effect on cell growth [2] | induction of global H3K9 (H3) acetylation [3] | concentration at which increase of global H3K9 acetylation was observed [3] | also measured
CCCCCCCC(=O)SCCC=CC1CC(=O)NCc2nc(cs2)C2=NC(C)(CS2)C(=O)NC(C(C)C)C(=O)O1 (single isomer, unassigned) [enantiomer of largazole] |  |  |  | potency in inhibiting HDAC isoforms relative to largazole [1]: three times less potent
CCCCCCCC(=O)SCC/C=C/[C@@H]1CC(=O)NCc2nc(cs2)C2=N[C@](C)(CS2)C(=O)N[C@@H](C(C)C)C(=O)O1 [Analogue 12] | minimal effect | very little induction; also recorded: slight increase; also recorded: no change; also recorded: slight induction |  | 
CCCCCCCC(=O)SCC/C=C/[C@@H]1CC(=O)NCc2nc(cs2)C2=N[C@@](C)(CS2)C(=O)N[C@H](Cc2cccc3ccccc23)C(=O)O1 [Analogue 16a] | minimal effect; also recorded: no effect | very little induction; also recorded: no change; also recorded: failed to induce |  | HDAC6 specific inhibition (comparison among analogues) [4]: least amount
C=CCC1NC(=O)C2(C)CSC(=N2)c2csc(n2)CNC(=O)CC(C=CCCSC(=O)CCCCCCC)OC1=O (stereo not shown) [Analogue 16b] | significant effect | greatest induction; also recorded: robust induction | 100 nM | effect on cytoproliferation at lower concentrations [2]: No significant effect
CCCCCCCC(=O)SCC/C=C/[C@@H]1CC(=O)NCc2nc(cs2)C2=N[C@@](C)(CS2)C(=O)N[C@@H](Cc2cccc3ccccc23)C(=O)O1 [Analogue 16c] | significant effect | greatest induction; also recorded: robust induction | 10 nM | effect on cytoproliferation at lower concentrations [2]: No significant effect; inhibition of HDAC1 activity [5]: about 15%
CCCCCCCC(=O)SCCC=CC1CC(=O)NCc2nc(cs2)C2=NC(C)(CS2)C(=O)NC(C(C)C)C(=O)O1 (stereo not shown) [C-2 epimer of largazole] |  |  |  | inhibitory potency against HDAC isoforms [1]: sub-micromolar
CCCCCCCC(=O)SCCC=CC1CC(=O)NCc2nc(cs2)C2=NC(C)(CS2)C(=O)NC(Cc2ccc(O)cc2)C(=O)O1 [L-tyrosine analogue] |  |  |  | selectivity toward human cancer cells over normal cells [6]: 100 fold
CCCCCCCC(=O)SCC/C=C/[C@@H]1CC(=O)NCc2nc(cs2)C2=N[C@@](C)(CS2)C(=O)N[C@@H](C(C)C)C(=O)O1 [largazole, reference compound] |  |  | 10 nM | GI50 ([2]; Homo sapiens, HCT-116, 96 h): < 10 nM
